Source: ChEMBL document CHEMBL4765412, “(±)-trans-2-phenyl-2,3-dihydrobenzofurans as leishmanicidal agents: Synthesis, in vitro evaluation and SAR analysis” (Eur J Med Chem, 2020)

Key:
Leishmania donovani = assay: Antileishmanial activity against Leishmania donovani MHOM/ET/67/L82 amastigotes assessed as growth inhibition incubated for 70 hrs by resazurin based inverted microscopic analysis; assay type: functional, organism-based
Outline: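 Axenic L. donovani amastigotes (MHOM/ET/67/L82); racemates tested unless stated; miltefosine as positive control. Some values come from a separate run and were rescaled by that run's relative miltefosine IC50.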

L6 = assay: Cytotoxicity against rat L6 cells assessed as reduction in cell viability incubated for 70 hrs by resazurin staining based inverted microscopic analysis; settings: L6, 70 h
Outline: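 Rat L-6 skeletal myoblast line; racemates tested unless stated.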

[1] = Selectivity index, ratio of IC50 for cytotoxicity against rat L6 cells to IC50 for antileishmanial activity against Leishmania donovani MHOM/ET/67/L82 amastigotes; assay type: toxicity, cell-based; settings: for selectivity ratio: read-out: Ratio IC50
[2] = Leishmania donovani, MHOM/ET/67/L82, 70 h

Row | SMILES | IC50 (Leishmania donovani; [2]) [µM] | IC50 (L6) [µM] | selectivity ratio [1] | IC50 (Leishmania donovani) [µM] | Ratio IC50 [1]
1 | CC(C)OC(=O)/C=C/c1cc(O)c2c(c1)[C@@H](C(=O)OC(C)C)[C@H](c1ccc(O)c(O)c1)O2 | 0.65 | 10.6 | 16.4 |  | 
2 | CC(C)OC(=O)/C=C/c1cc(O)c2c(c1)[C@H](C(=O)OC(C)C)[C@@H](c1ccc(O)c(O)c1)O2 |  |  |  | 0.53 | 19.3
3 | COC(=O)/C=C/c1cc(O)c2c(c1)[C@H](C(=O)OC)[C@@H](c1ccc(O)c(O)c1)O2 (racemic) | 12.6 | 0.37 | 0.03 |  | 
4 | COC(=O)/C=C/c1ccc2c(c1)[C@H](C(=O)OC)[C@@H](c1ccc(O)cc1)O2 (racemic) | 7.84 | 23.2 | 3 |  | 
5 | COc1cc([C@H]2Oc3c(OC)cc(/C=C/CO)cc3[C@@H]2CO)ccc1O (racemic) | 160 | 74.2 | 0.5 |  | 
6 | COC(=O)/C=C/c1cc(OC)c2c(c1)[C@H](C(=O)OC)[C@@H](c1ccc(O)c(OC)c1)O2 (racemic) | 10.6 | 2.43 | 0.2 |  | 
7 | COc1cc([C@H]2Oc3c(OC)cc(/C=C/C(=O)OC(C)C)cc3[C@@H]2C(=O)OC(C)C)ccc1O (racemic) | 3.95 | 10.3 | 2.6 |  | 
8 | CC(C)(C)OC(=O)/C=C/c1cc(F)c2c(c1)[C@H](C(=O)OC(C)(C)C)[C@@H](c1ccc(O)c(F)c1)O2 (racemic) | 1.97 | 9.22 | 4.7 |  | 
9 | CCCCOC(=O)/C=C/c1cc(OC)c2c(c1)[C@H](C(=O)OCCCC)[C@@H](c1ccc(O)c(OC)c1)O2 (racemic) | 3.11 | 8.18 | 2.6 |  | 
10 | CC(C)(C)OC(=O)/C=C/c1cc(O)c2c(c1)[C@H](C(=O)OC(C)(C)C)[C@@H](c1ccc(O)c(O)c1)O2 (racemic) | 1.66 | 9.05 | 5.5 |  | 
11 | CCOC(=O)/C=C/c1ccc2c(c1)[C@H](C(=O)OCC)[C@@H](c1ccc(O)cc1)O2 (racemic) | 7.45 | 26.3 | 3.5 |  | 
12 | CCOC(=O)/C=C/c1cc(O)c2c(c1)[C@H](C(=O)OCC)[C@@H](c1ccc(O)c(O)c1)O2 (racemic) | 3.87 | 9.99 | 2.6 |  | 
13 | CC(C)OC(=O)/C=C/c1ccc2c(c1)[C@H](C(=O)OC(C)C)[C@@H](c1ccc(O)cc1)O2 (racemic) | 4.21 | 14.3 | 3.4 |  | 
14 | CC(C)(C)OC(=O)/C=C/c1ccc2c(c1)[C@H](C(=O)OC(C)(C)C)[C@@H](c1ccc(O)cc1)O2 (racemic) | 6.07 | 13.3 | 2.2 |  | 
15 | CCCCOC(=O)/C=C/c1cc(O)c2c(c1)[C@H](C(=O)OCCCC)[C@@H](c1ccc(O)c(O)c1)O2 (racemic) | 1.66 | 9.34 | 5.6 |  | 
16 | CCCCCCCCOC(=O)/C=C/c1cc(O)c2c(c1)[C@H](C(=O)OCCCCCCCC)[C@@H](c1ccc(O)c(O)c1)O2 (racemic) | 23.5 | 19.1 | 0.8 |  | 
17 | CCOC(=O)/C=C/c1cc(OC)c2c(c1)[C@H](C(=O)OCC)[C@@H](c1ccc(O)c(OC)c1)O2 (racemic) | 9.1 | 4.42 | 0.5 |  | 
18 | COc1cc([C@H]2Oc3c(OC)cc(/C=C/C(=O)OC(C)(C)C)cc3[C@@H]2C(=O)OC(C)(C)C)ccc1O (racemic) | 2.1 | 11.4 | 5.4 |  | 
19 | CCCCOC(=O)/C=C/c1ccc2c(c1)[C@H](C(=O)OCCCC)[C@@H](c1ccc(O)cc1)O2 (racemic) | 10.8 | 14.3 | 1.3 |  | 
20 | C=CCOC(=O)/C=C/c1cc(O)c2c(c1)[C@H](C(=O)OCC=C)[C@@H](c1ccc(O)c(O)c1)O2 (racemic) | 6.32 | 6.41 | 1 |  | 
21 | CCCCCCCCCCCCCCCCOP(=O)([O-])OCC[N+](C)(C)C [MILTEFOSINE] | 0.77 |  |  |  | 
